SMILES strings stand for the structures. pIC50: −log10 of the molar value. Values after ≈ are worked out from the molar mass of the structure shown. Active and inactive are the calls of the source. The rule behind the calls is not given here. A value given as a limit tells only on which side of the number the result lay.

For data set [1], the system named is T-cell line. The experiment in a line: Cytotoxicity against human PBMC derived PHA-activated T-lymphocytes assessed as effect on cell viability by trypan blue staining based analysis. It is filed as toxicity. Conditions: 30 µM. The method in brief: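 PBMC purified by Ficoll gradient with red-cell lysis, seeded at 1.5 × 10⁶ cells/mL in RPMI with 10% heat-inactivated serum and 2 mM L-glutamine. Activated with PHA-L 240 ng/mL alongside compounds at 30 μM. Viability of treated versus untreated cells judged by trypan blue staining.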

Data set [2] deals with T1, Potassium voltage-gated channel subfamily A member 3 (Homo sapiens, UniProt P22001). The experiment in a line: Inhibition of human Kv1.3 expressed in Xenopus laevis Oocyte cells at 10 uM by manual patch clamp method relative to control. It counts as cell-based. Put shortly:
(§1)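 Human Kv1.3 cRNA injected into defolliculated Xenopus oocytes. Two-electrode voltage clamp 1–4 days later at 18–22 °C in ND96 (pH 7.5). Currents evoked by 1 s depolarizations, with inhibition read at the 0 mV step. Compounds from DMSO stock at ≤0.5% DMSO, either single 10 μM or rising concentrations fitted with the Hill equation for IC50.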

The target in data set [3] is Potassium voltage-gated channel subfamily A member 1 (Homo sapiens, UniProt Q09470). The experiment in a line: Inhibition of Kv1.1 (unknown origin) expressed in Xenopus laevis Oocyte cells by electrophysiological recording. It counts as cell-based. Put shortly: (§2)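 Kv1.x cRNA expressed in defolliculated Xenopus oocytes and recorded by two-electrode voltage clamp 1–4 days after injection, at 18–22 °C in ND96 pH 7.5. 1 s pulses, analysed at 0 mV. Compounds applied at rising concentrations with ≤0.5% DMSO, and current inhibition relative to control fitted with the Hill equation.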

For data set [4], the target named is T1, Potassium voltage-gated channel subfamily A member 3. The experiment in a line: Inhibition of Kv1.3 in human PBMC derived PHA-activated T-lymphocytes assessed as reduction in intracellular calcium level at 5 uM incubated for 2 hrs by Fluo-4 Ca2+ based flow cytometric analysis relative to control. It counts as cell-based. To be noted: T-lymphocyte. The method in brief: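 PBMC activated 5 days with PHA, then given compounds at 5 μM for 2 h. Scraped and loaded with Fluo-4 (2 μM) plus anti-CD3-APC at 37 °C for 1 h, washed, and held 30 min at 37 °C with compound (5 μM) before flow cytometry. Fluo-4 MFI of the CD3⁺ gate, 3 replicates, normalized to untreated control; n = 4.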
In general terms: Calcium flux is commonly read through the fluorescence of an indicator in the cells.

Data set [5] has as its system T-cell. The experiment in a line: Induction of cell cycle arrest at G0/G1 phase in human PBMC derived PHA-activated T-lymphocytes assessed as reduction G2/M phase cells at 30 uM measured after 5 days by flow cytometric analysis. It counts as functional, cell-based. Conditions: time 5.0 day. Put shortly: (§3)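 PHA-activated PBMC exposed to compounds (30 μM) for 5 days in RPMI/10% heat-inactivated calf serum/2 mM L-glutamine, scraped off and incubated 1 h at 4 °C in the dark. Cell cycle read by flow cytometry and scored as G0/G1 versus cycling (S+G2/M) percentage. Mean ± SD of 3 experiments; unpaired t-test against untreated cells.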
On the technique in general: A flow cytometer gives signals particle by particle.

For data set [6], the target named is T1, Potassium voltage-gated channel subfamily A member 3. The experiment in a line: Inhibition of human Kv1.3 expressed in mouse LTK- cells by manual patch clamp electrophysiological recording. It counts as cell-based. Put shortly:
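Mouse Ltk⁻ fibroblasts in DMEM/10% horse serum transiently transfected with hKv1.3 plasmid plus eGFP marker, and recorded 24 h later. Whole-cell patch clamp at 20–23 °C. Compounds diluted from DMSO stocks with final DMSO ≤0.1%, with 0.1% DMSO as vehicle control. Normalized current plotted against concentration and fitted with the Hill equation for IC50; mean ± SEM, n = cells.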
A general note: Patch clamp records ionic current or voltage across a cell membrane.

The test system of data set [7] is T-cell line. The experiment in a line: Cytotoxicity against human PBMC derived PHA-activated T-lymphocytes assessed as effect on total cell number at 30 uM incubated for 5 days by bright-field microscopic analysis. It counts as toxicity, cell-based. Conditions: 120 h, time 5 day. The method in brief:
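Ficoll-purified PBMC at 1.5 × 10⁶ cells/mL in RPMI/10% heat-inactivated serum/2 mM L-glutamine, stimulated with PHA-L 240 ng/mL and exposed to compounds (30 μM) for 5 days. Cells then counted to give total cell number.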

The target of data set [8] is T1, Potassium voltage-gated channel subfamily A member 3. The experiment in a line: Inhibition of human Kv1.3 expressed in Xenopus laevis Oocyte cells by Electrophysiology recording. It counts as cell-based. The method in brief: as §1
For data set [9] the target is unchanged. The experiment in a line: Selectivity ratio of IC50 for inhibition of human Kv1.3 expressed in mouse LTK- cells to IC50 for inhibition of human Kv1.3 expressed in Xenopus laevis Oocyte cells. It counts as cell-based.
The nature of data set [10]: Stability of compound in PBS at pH 7.4 measured for >=120 hrs by HPLC analysis. It counts as physicochemical. To be noted: buffer, pH 7.4, 120 h. Put shortly:
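Aqueous stability: 10 mM DMSO stock diluted to a final 50 μM in PBS pH 7.4 with 20% MeCN and 0.5% DMSO, filtered, held at 37 °C. UPLC (BEH C18, 280 nm) injections every 4 h for the first 24 h, then every 8 h. Analyte AUC plotted against time; triplicates.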

Data set [11] has as its target T1, Potassium voltage-gated channel subfamily A member 3. The experiment in a line: Inhibition of Kv1.3 (unknown origin) expressed in PBMC derived PHA-activated T-lymphocyte cells incubated for 5 days by manual patch clamp method. It counts as cell-based. The method in brief: (§4)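 Whole-cell recording on PBMC stimulated 5 days with PHA-L (240 ng/mL); about 90% of cells CD3⁺. Large cells chosen; cells with currents ≤500–600 pA discarded. Bath in mM: 130 NaCl, 5 KCl, 2 CaCl₂, 2 MgCl₂, 10 HEPES, 5 glucose, pH 7.4; pipette KF-based with 11 EGTA, pH 7.2. Leak-subtracted two-step outward K⁺ current. Single concentration 5 μM, or 0.05 nM–50 μM for curves; peak normalized to control.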

Data set [12] is described as follows: Thermodynamic solubility of the compound at pH 7.4 incubated for 24 hrs under shaking condition by HPLC analysis. It counts as physicochemical. Conditions: buffer, read-out: Therm_solubility. Put shortly:
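Supernatant diluted 1:2 or 1:10 in 0.1% TFA/MeCN 1:1 and quantified by reversed-phase UPLC at 290 nm against a 7-point calibration (1–100 μM). Mean of two independent experiments, in μM.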

A further data set addresses hERG (KCNH2) (Homo sapiens, UniProt Q12809). The experiment in a line: Inhibition of hERG overexpressed in HEK293 cells at 5 uM relative to control. It counts as toxicity, cell-based. Conditions: HEK293 cells overexpressing hERG.
Data set [13] concerns the target Potassium voltage-gated channel subfamily A member 2 (Homo sapiens, UniProt P16389). The experiment in a line: Inhibition of Kv1.2 (unknown origin) expressed in Xenopus laevis Oocyte cells by electrophysiological recording. It counts as cell-based. Put shortly: as §2
The target of data set [14] is T1, Potassium voltage-gated channel subfamily A member 3. The experiment in a line: Inhibition of Kv1.3 (unknown origin) expressed in human PBMC derived PHA-activated T-lymphocyte cells assessed as reduction in total outward potassium current at 5 uM by patch clamp electrophysiology method. It counts as cell-based. The method in brief:
as §4

Data set [15] concerns T-cell. The experiment in a line: Inhibition of human PBMC derived PHA-activated T-lymphocytes activation assessed as inhibition of colony formation by measuring reduction in colony forming units at 30 uM incubated for 5 days by bright-field microscopic analysis. To be noted: time 5.0 day. It is filed as functional, cell-based. Put shortly: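 PBMC at 1.5 × 10⁶ cells/mL treated with compounds (30 μM) together with PHA-L (240 ng/mL) for 5 days in RPMI with 10% heat-inactivated bovine calf serum and 2 mM L-glutamine. After medium removal, wells imaged by bright-field microscopy at 2× and colonies (CFU) counted. Mean ± SD of 3 experiments.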

Data set [16] has as its system T-cell. The experiment in a line: Induction of cell cycle arrest at G0/G1 phase in human PBMC derived PHA-activated T-lymphocytes assessed as reduction S phase cells at 30 uM measured after 5 days by flow cytometric analysis. It counts as functional, cell-based. Conditions: time 5.0 day. The method in brief: as §3
Data set [17] has as its target Potassium voltage-gated channel subfamily A member 5 (Homo sapiens) (UniProt P22460). The experiment in a line: Inhibition of Kv1.5 (unknown origin) expressed in Xenopus laevis Oocyte cells by electrophysiological recordings relative to control. It counts as cell-based. To be noted: concentration not given here. The method in brief: as §2
Data set [18] concerns the target Potassium voltage-gated channel subfamily A member 6 (Homo sapiens) (UniProt P17658). The experiment in a line: Inhibition of Kv1.6 (unknown origin) expressed in Xenopus laevis Oocyte cells by electrophysiological recordings relative to control. It is filed as cell-based. Conditions: concentration not given here. Put shortly:
as §2

The target in data set [19] is Potassium voltage-gated channel subfamily A member 4 (Homo sapiens) (UniProt P22459). The experiment in a line: Inhibition of Kv1.4 (unknown origin) expressed in Xenopus laevis Oocyte cells by electrophysiological recordings relative to control. It is filed as cell-based. To be noted: concentration not given here. Put shortly: as §2
Potassium voltage-gated channel subfamily A member 4 (Homo sapiens), sequence (P22459 whole entry): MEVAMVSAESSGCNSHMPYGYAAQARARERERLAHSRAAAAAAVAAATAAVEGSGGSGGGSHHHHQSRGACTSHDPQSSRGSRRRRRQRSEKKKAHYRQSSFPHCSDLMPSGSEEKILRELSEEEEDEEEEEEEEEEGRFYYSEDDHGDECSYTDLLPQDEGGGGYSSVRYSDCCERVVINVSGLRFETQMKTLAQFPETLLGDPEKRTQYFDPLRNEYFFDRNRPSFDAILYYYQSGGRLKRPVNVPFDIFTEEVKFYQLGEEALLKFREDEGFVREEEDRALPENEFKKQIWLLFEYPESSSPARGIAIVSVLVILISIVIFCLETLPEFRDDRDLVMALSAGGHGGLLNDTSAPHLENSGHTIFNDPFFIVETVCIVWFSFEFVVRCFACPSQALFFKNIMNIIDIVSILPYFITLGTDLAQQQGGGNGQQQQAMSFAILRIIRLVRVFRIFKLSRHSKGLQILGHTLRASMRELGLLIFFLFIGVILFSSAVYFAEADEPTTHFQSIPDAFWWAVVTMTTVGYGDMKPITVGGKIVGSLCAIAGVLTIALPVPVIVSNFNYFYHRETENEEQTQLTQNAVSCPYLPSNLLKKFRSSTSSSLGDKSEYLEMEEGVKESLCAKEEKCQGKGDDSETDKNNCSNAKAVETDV

T1 sequence (P22001 whole entry): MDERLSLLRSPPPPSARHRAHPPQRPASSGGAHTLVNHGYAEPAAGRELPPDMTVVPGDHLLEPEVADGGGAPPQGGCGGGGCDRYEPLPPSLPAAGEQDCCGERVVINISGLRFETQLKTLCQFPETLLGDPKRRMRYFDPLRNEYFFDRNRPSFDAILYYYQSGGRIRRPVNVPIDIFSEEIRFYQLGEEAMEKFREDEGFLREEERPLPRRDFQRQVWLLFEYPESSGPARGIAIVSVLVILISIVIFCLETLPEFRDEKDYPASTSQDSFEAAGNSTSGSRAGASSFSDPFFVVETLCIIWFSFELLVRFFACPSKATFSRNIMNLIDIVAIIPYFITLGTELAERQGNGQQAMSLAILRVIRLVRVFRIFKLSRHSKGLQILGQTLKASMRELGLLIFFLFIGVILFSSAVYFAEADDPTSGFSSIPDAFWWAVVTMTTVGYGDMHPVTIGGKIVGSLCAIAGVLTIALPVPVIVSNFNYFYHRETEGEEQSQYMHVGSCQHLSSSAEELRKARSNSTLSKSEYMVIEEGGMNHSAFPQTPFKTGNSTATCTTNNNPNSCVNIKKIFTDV
hERG (KCNH2), sequence (Q12809 whole entry): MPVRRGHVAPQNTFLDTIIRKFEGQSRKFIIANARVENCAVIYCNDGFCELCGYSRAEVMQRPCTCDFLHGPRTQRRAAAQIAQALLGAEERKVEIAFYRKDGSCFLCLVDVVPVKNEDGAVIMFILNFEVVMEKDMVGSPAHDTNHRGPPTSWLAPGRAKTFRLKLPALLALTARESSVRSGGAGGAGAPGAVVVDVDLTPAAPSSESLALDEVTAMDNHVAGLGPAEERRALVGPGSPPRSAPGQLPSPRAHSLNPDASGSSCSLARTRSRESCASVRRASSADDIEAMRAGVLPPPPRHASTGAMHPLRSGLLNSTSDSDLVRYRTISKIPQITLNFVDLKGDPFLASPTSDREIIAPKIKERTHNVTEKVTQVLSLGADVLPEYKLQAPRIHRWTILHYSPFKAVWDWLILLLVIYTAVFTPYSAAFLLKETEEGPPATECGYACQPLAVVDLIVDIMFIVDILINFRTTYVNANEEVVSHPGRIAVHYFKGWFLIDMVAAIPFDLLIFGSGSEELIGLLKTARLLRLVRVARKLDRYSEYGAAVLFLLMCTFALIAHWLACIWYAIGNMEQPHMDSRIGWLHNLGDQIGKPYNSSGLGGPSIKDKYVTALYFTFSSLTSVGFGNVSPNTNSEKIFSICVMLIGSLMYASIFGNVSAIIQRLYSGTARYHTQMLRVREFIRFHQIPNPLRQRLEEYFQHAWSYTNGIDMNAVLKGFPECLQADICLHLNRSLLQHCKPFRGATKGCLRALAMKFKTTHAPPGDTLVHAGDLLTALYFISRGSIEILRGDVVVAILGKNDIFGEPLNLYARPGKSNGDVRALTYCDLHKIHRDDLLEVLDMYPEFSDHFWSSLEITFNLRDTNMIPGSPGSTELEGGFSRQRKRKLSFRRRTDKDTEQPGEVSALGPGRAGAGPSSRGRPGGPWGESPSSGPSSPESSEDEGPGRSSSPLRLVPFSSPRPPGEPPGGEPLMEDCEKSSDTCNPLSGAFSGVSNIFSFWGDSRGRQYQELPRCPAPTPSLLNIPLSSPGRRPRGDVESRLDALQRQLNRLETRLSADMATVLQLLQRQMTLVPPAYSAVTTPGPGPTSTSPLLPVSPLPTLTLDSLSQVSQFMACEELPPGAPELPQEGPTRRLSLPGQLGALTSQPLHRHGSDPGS
Potassium voltage-gated channel subfamily A member 6 (Homo sapiens), sequence (P17658 whole entry): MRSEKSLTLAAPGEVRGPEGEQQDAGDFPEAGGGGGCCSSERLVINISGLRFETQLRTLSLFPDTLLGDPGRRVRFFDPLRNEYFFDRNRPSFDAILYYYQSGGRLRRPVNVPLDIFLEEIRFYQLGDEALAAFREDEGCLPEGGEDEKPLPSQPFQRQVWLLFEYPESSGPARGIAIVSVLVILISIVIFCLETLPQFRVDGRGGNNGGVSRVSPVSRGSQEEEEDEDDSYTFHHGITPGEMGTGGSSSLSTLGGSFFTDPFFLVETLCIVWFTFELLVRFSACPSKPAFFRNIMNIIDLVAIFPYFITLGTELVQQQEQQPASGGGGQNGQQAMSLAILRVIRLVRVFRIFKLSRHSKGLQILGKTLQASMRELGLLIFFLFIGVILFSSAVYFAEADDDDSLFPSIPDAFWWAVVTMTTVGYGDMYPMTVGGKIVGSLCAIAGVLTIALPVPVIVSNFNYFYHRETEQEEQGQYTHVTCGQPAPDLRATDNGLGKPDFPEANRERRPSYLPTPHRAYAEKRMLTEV
Potassium voltage-gated channel subfamily A member 5 (Homo sapiens), sequence (P22460 whole entry): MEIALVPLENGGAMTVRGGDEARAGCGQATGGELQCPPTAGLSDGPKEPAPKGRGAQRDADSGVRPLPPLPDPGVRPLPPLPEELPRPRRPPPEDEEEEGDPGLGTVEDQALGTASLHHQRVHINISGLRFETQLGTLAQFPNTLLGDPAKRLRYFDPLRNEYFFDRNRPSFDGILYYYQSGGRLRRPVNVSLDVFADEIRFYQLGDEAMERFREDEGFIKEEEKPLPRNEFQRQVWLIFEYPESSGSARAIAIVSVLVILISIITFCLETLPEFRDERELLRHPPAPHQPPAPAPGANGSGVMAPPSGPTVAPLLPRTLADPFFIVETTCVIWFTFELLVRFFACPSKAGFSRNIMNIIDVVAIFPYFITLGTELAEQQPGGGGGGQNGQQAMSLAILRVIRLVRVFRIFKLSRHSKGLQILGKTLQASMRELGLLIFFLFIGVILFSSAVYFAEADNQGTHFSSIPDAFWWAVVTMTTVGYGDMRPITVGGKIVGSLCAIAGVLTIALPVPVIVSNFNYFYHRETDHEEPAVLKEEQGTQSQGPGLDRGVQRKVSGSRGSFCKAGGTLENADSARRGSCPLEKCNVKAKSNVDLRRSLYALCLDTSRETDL
Potassium voltage-gated channel subfamily A member 1, sequence (Q09470 whole entry): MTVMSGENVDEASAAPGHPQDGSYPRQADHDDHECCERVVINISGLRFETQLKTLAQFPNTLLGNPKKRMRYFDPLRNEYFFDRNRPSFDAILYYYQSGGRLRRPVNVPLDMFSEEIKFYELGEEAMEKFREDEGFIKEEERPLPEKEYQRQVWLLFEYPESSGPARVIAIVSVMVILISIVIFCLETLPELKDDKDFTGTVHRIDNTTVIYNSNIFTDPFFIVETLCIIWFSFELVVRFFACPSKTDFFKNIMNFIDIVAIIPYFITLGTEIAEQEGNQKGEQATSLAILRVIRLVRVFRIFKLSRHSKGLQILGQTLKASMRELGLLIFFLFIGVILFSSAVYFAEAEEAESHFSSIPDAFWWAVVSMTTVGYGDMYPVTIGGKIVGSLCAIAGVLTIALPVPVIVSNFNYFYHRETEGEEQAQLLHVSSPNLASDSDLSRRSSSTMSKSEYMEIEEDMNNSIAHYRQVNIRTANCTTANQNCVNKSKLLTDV
Potassium voltage-gated channel subfamily A member 2, sequence (P16389 whole entry): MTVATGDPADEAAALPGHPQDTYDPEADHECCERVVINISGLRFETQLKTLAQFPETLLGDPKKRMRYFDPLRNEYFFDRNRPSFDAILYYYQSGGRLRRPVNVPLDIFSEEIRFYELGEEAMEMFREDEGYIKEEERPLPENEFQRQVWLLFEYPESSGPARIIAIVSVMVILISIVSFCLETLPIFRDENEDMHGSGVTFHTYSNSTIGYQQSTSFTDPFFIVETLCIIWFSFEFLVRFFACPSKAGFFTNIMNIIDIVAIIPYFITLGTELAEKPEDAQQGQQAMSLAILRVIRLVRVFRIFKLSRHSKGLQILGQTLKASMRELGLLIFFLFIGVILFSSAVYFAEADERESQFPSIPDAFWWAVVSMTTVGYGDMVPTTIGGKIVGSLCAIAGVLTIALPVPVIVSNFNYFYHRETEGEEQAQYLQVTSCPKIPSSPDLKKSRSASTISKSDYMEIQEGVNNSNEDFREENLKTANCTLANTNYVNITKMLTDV

As usually defined, the inhibition is the relative decrease from the control value, in per cent. Usually pIC50 stands for the IC50 on a negative log10 scale, so that one unit is a factor of ten. Lower therefore signals a high IC50. As for `CCCNC(=O)O[C@H]1CC[C@@](CNC(=O)c2ccccc2OC)(c2ccsc2)CC1`, the Activity result in the data set on T-cell line [1] and in the data set on T-cell line [7] was “Non-Toxic” each time. Besides, the inhibition is 90.7% in [2]; 27% in data set [4]; 11.4% in data set [17]; -1.1% in [18]; 6.4% in [19]. Further, the pIC50 in [3] is 6.91; in data set [6], 6.64; in data set [8], 6.87; in [11], 7.58; in data set [13] it was 6.51. Also, the result in the data set on T-cell [5] and in the data set on T-cell [16] was Active. Also, in data set [9], the Ratio IC50 was under 2. Also, in data set [10], the Stability entry is reported as “Stable”. Besides, the solubility thermodynamic at 24 h in data set [12] turned out to be 22 µM (≈ 9.47 µg/mL). Besides, on hERG (KCNH2), the inhibition at 5 µM came out at 21%. For the same compound, the inhibition result (in data set [14]; in the data set on T-cell [15]) was “Active” throughout.
